{"source": "paper PMC6247064", "about": "(Cancer Science, 2018)", "test_system": "Japanese patients with advanced solid tumors", "experiment": "Phase 1 study: safety, tolerability, DLT and treatment-emergent adverse events", "assay_type": "in vivo, human", "method_in_brief": "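Open-label single-arm dose levels of 80 or 105 mg/m2 IV were given on day 1 of 14-day cycles, with at most 6 patients per level. Adverse events were graded by CTCAE v4.03. DLTs were related events in cycle 1 meeting predefined hematologic or nonhematologic criteria. Tolerability required a cycle 1 DLT rate <33%. Primary G-CSF prophylaxis was barred during DLT evaluation; G-CSF was allowed for treatment-emergent neutropenia and as secondary prophylaxis.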"}
{"compound": "COc1cccc(OCCCN)c1-c1cc(Nc2cnc(C#N)cn2)n[nH]1", "note": "[Prexasertib]", "values": [{"measurement": "Serious AE reported in one patient", "setting": "80 mg/m^2, 2 (anemia and thrombocytopenia) related to study treatment, constipation not", "value": 3, "unit": "serious AE"}, {"measurement": "TEAE related to study treatment: Anemia", "setting": "80 mg/m^2 N = 6, Any grade", "value": "3 (50.0) n (%)"}, {"measurement": "TEAE related to study treatment: Any", "setting": "80 mg/m^2 N = 6, Any grade", "value": "6 (100) n (%)"}, {"measurement": "TEAE related to study treatment: Atrial fibrillation", "setting": "80 mg/m^2 N = 6, Any grade", "value": "1 (16.7) n (%)"}, {"measurement": "TEAE related to study treatment: Constipation", "setting": "80 mg/m^2 N = 6, Any grade", "value": "2 (33.3) n (%)"}, {"measurement": "TEAE related to study treatment: ECG QT prolonged", "setting": "80 mg/m^2 N = 6, Any grade", "value": "2 (33.3) n (%)"}, {"measurement": "TEAE related to study treatment: Fatigue", "setting": "80 mg/m^2 N = 6, Any grade", "value": "1 (16.7) n (%)"}, {"measurement": "TEAE related to study treatment: Febrile neutropenia", "setting": "80 mg/m^2 N = 6, Any grade", "value": "1 (16.7) n (%)"}, {"measurement": "TEAE related to study treatment: Headache", "setting": "80 mg/m^2 N = 6, Any grade", "value": "0 n (%)"}, {"measurement": "TEAE related to study treatment: Hypocalcemia", "setting": "80 mg/m^2 N = 6, Any grade", "value": "0 n (%)"}, {"measurement": "TEAE related to study treatment: Leukopenia", "setting": "80 mg/m^2 N = 6, Any grade", "value": "6 (100) n (%)"}, {"measurement": "TEAE related to study treatment: Lung infection", "setting": "80 mg/m^2 N = 6, Any grade", "value": "1 (16.7) n (%)"}, {"measurement": "TEAE related to study treatment: Lymphocytopenia", "setting": "80 mg/m^2 N = 6, Any grade", "value": "2 (33.3) n (%)"}, {"measurement": "TEAE related to study treatment: Nausea", "setting": "80 mg/m^2 N = 6, Any grade", "value": "2 (33.3) n (%)"}, {"measurement": "TEAE related to study treatment: Neutropenia", "setting": "80 mg/m^2 N = 6, Any grade", "value": "5 (83.3) n (%)"}, {"measurement": "TEAE related to study treatment: Pyrexia", "setting": "80 mg/m^2 N = 6, Any grade", "value": "1 (16.7) n (%)"}, {"measurement": "TEAE related to study treatment: Rash", "setting": "80 mg/m^2 N = 6, Any grade", "value": "1 (16.7) n (%)"}, {"measurement": "TEAE related to study treatment: Rash maculopapular", "setting": "80 mg/m^2 N = 6, Any grade", "value": "1 (16.7) n (%)"}, {"measurement": "TEAE related to study treatment: SVE (supraventricular extrasystoles)", "setting": "80 mg/m^2 N = 6, Any grade", "value": "1 (16.7) n (%)"}, {"measurement": "TEAE related to study treatment: Stomatitis", "setting": "80 mg/m^2 N = 6, Any grade", "value": "1 (16.7) n (%)"}, {"measurement": "TEAE related to study treatment: Thrombocytopenia", "setting": "80 mg/m^2 N = 6, Any grade", "value": "4 (66.7) n (%)"}, {"measurement": "TEAE related to study treatment: Anemia", "setting": "80 mg/m^2 N = 6, Grade 3", "value": "1 (16.7) n (%)"}, {"measurement": "TEAE related to study treatment: Any", "setting": "80 mg/m^2 N = 6, Grade 3", "value": "2 (33.3) n (%)"}, {"measurement": "TEAE related to study treatment: Atrial fibrillation", "setting": "80 mg/m^2 N = 6, Grade 3", "value": "0 n (%)"}, {"measurement": "TEAE related to study treatment: Constipation", "setting": "80 mg/m^2 N = 6, Grade 3", "value": "0 n (%)"}, {"measurement": "TEAE related to study treatment: ECG QT prolonged", "setting": "80 mg/m^2 N = 6, Grade 3", "value": "0 n (%)"}, {"measurement": "TEAE related to study treatment: Fatigue", "setting": "80 mg/m^2 N = 6, Grade 3", "value": "0 n (%)"}, {"measurement": "TEAE related to study treatment: Febrile neutropenia", "setting": "80 mg/m^2 N = 6, Grade 3", "value": "0 n (%)"}, {"measurement": "TEAE related to study treatment: Headache", "setting": "80 mg/m^2 N = 6, Grade 3", "value": "0 n (%)"}, {"measurement": "TEAE related to study treatment: Hypocalcemia", "setting": "80 mg/m^2 N = 6, Grade 3", "value": "0 n (%)"}, {"measurement": "TEAE related to study treatment: Leukopenia", "setting": "80 mg/m^2 N = 6, Grade 3", "value": "1 (16.7) n (%)"}, {"measurement": "TEAE related to study treatment: Lung infection", "setting": "80 mg/m^2 N = 6, Grade 3", "value": "0 n (%)"}, {"measurement": "TEAE related to study treatment: Lymphocytopenia", "setting": "80 mg/m^2 N = 6, Grade 3", "value": "1 (16.7) n (%)"}, {"measurement": "TEAE related to study treatment: Nausea", "setting": "80 mg/m^2 N = 6, Grade 3", "value": "0 n (%)"}, {"measurement": "TEAE related to study treatment: Neutropenia", "setting": "80 mg/m^2 N = 6, Grade 3", "value": "1 (16.7) n (%)"}, {"measurement": "TEAE related to study treatment: Pyrexia", "setting": "80 mg/m^2 N = 6, Grade 3", "value": "0 n (%)"}, {"measurement": "TEAE related to study treatment: Rash", "setting": "80 mg/m^2 N = 6, Grade 3", "value": "0 n (%)"}, {"measurement": "TEAE related to study treatment: Rash maculopapular", "setting": "80 mg/m^2 N = 6, Grade 3", "value": "0 n (%)"}, {"measurement": "TEAE related to study treatment: SVE (supraventricular extrasystoles)", "setting": "80 mg/m^2 N = 6, Grade 3", "value": "0 n (%)"}, {"measurement": "TEAE related to study treatment: Stomatitis", "setting": "80 mg/m^2 N = 6, Grade 3", "value": "0 n (%)"}, {"measurement": "TEAE related to study treatment: Thrombocytopenia", "setting": "80 mg/m^2 N = 6, Grade 3", "value": "2 (33.3) n (%)"}, {"measurement": "TEAE related to study treatment: Anemia", "setting": "80 mg/m^2 N = 6, Grade 3 + 4", "value": "2 (33.3) n (%)"}, {"measurement": "TEAE related to study treatment: Any", "setting": "80 mg/m^2 N = 6, Grade 3 + 4", "value": "6 (100) n (%)"}, {"measurement": "TEAE related to study treatment: Atrial fibrillation", "setting": "80 mg/m^2 N = 6, Grade 3 + 4", "value": "0 n (%)"}, {"measurement": "TEAE related to study treatment: Constipation", "setting": "80 mg/m^2 N = 6, Grade 3 + 4", "value": "0 n (%)"}, {"measurement": "TEAE related to study treatment: ECG QT prolonged", "setting": "80 mg/m^2 N = 6, Grade 3 + 4", "value": "0 n (%)"}, {"measurement": "TEAE related to study treatment: Fatigue", "setting": "80 mg/m^2 N = 6, Grade 3 + 4", "value": "0 n (%)"}, {"measurement": "TEAE related to study treatment: Febrile neutropenia", "setting": "80 mg/m^2 N = 6, Grade 3 + 4", "value": "1 (16.7) n (%)"}, {"measurement": "TEAE related to study treatment: Headache", "setting": "80 mg/m^2 N = 6, Grade 3 + 4", "value": "0 n (%)"}, {"measurement": "TEAE related to study treatment: Hypocalcemia", "setting": "80 mg/m^2 N = 6, Grade 3 + 4", "value": "0 n (%)"}, {"measurement": "TEAE related to study treatment: Leukopenia", "setting": "80 mg/m^2 N = 6, Grade 3 + 4", "value": "4 (66.7) n (%)"}, {"measurement": "TEAE related to study treatment: Lung infection", "setting": "80 mg/m^2 N = 6, Grade 3 + 4", "value": "0 n (%)"}, {"measurement": "TEAE related to study treatment: Lymphocytopenia", "setting": "80 mg/m^2 N = 6, Grade 3 + 4", "value": "1 (16.7) n (%)"}, {"measurement": "TEAE related to study treatment: Nausea", "setting": "80 mg/m^2 N = 6, Grade 3 + 4", "value": "0 n (%)"}, {"measurement": "TEAE related to study treatment: Neutropenia", "setting": "80 mg/m^2 N = 6, Grade 3 + 4", "value": "4 (66.7) n (%)"}, {"measurement": "TEAE related to study treatment: Pyrexia", "setting": "80 mg/m^2 N = 6, Grade 3 + 4", "value": "0 n (%)"}, {"measurement": "TEAE related to study treatment: Rash", "setting": "80 mg/m^2 N = 6, Grade 3 + 4", "value": "0 n (%)"}, {"measurement": "TEAE related to study treatment: Rash maculopapular", "setting": "80 mg/m^2 N = 6, Grade 3 + 4", "value": "0 n (%)"}, {"measurement": "TEAE related to study treatment: SVE (supraventricular extrasystoles)", "setting": "80 mg/m^2 N = 6, Grade 3 + 4", "value": "0 n (%)"}, {"measurement": "TEAE related to study treatment: Stomatitis", "setting": "80 mg/m^2 N = 6, Grade 3 + 4", "value": "0 n (%)"}, {"measurement": "TEAE related to study treatment: Thrombocytopenia", "setting": "80 mg/m^2 N = 6, Grade 3 + 4", "value": "3 (50.0) n (%)"}, {"measurement": "TEAE related to study treatment: Anemia", "setting": "80 mg/m^2 N = 6, Grade 4", "value": "1 (16.7) n (%)"}, {"measurement": "TEAE related to study treatment: Any", "setting": "80 mg/m^2 N = 6, Grade 4", "value": "4 (66.7) n (%)"}, {"measurement": "TEAE related to study treatment: Atrial fibrillation", "setting": "80 mg/m^2 N = 6, Grade 4", "value": "0 n (%)"}, {"measurement": "TEAE related to study treatment: Constipation", "setting": "80 mg/m^2 N = 6, Grade 4", "value": "0 n (%)"}, {"measurement": "TEAE related to study treatment: ECG QT prolonged", "setting": "80 mg/m^2 N = 6, Grade 4", "value": "0 n (%)"}, {"measurement": "TEAE related to study treatment: Fatigue", "setting": "80 mg/m^2 N = 6, Grade 4", "value": "0 n (%)"}]}
